Bioassay records (PubChem)
M1 agonist = M1 muscarinic receptor agonists, primary screen, CHO-M1 cells, Fluo-4 calcium, agonist mode | AID 626, 2007 | Fluo-4 calcium fluorescence; active compounds read high | B-score at 10 µM | 64,000 tested, 3% active | Muscarinic acetylcholine receptor M1;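 active = fluorescence rise, raw or as B-score row- and column-corrected plate score, outside the 99.7% band of its plate's samples, either direction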
SF-1 act = activators of human SF-1, primary screen, cell-based, CHO-K1, Gal4-SF-1 LBD, luciferase luminescence; Steroidogenic factor 1 (Homo sapiens), Q13285; CHO-K1 Gal4-SF-1 LBD luciferase reporter; % increase over DMSO SF-1-specific signal; activation, % at 10 µM; 65,000 tested, 1.9% active; AID 522, 2006;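 active = activation above the mean activation of all tested compounds plus 3 SD, cut at about 50% in these data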
Target sequence (Q13285 whole entry, looked up, the tested form may be a part): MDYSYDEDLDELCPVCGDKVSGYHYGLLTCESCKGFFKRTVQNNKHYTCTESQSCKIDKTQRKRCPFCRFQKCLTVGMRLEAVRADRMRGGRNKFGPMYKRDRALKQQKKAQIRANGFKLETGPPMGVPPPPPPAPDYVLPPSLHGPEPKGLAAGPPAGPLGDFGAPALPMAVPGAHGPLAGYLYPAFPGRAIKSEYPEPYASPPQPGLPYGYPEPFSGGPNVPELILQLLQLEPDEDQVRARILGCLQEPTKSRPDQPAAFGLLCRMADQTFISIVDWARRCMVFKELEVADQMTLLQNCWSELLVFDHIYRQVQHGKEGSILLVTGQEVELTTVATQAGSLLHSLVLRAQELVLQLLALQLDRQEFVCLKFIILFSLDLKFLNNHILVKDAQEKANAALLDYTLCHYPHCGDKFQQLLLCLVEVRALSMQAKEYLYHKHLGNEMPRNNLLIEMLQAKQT
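Material: Gal4–SF-1 LBD one-hybrid luciferase reporter in CHO-K1 cells | Amount: 4,000 cells per well | Compound dosing: 10 µM single point, 1% DMSO | Schedule: 20 h compound treatment, 37 °C | Measured by: SteadyLite luciferase luminescence | Evaluation: Percent activation versus DMSO | Control set: DMSO-treated SF-1-transfected cells as negative, DMSO-treated mock-transfected cells lacking SF-1 as background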
RORa activator = activators of orphan receptor RORA, primary screen, cell-based, luminescence | 65,000 tested, 1.5% active | AID 560, 2006 | Nuclear receptor ROR-alpha (Homo sapiens), P35398 | CHO-K1 Gal4-RORA LBD luciferase reporter; percent increase over mock-subtracted basal signal | activation, % at 10 µM;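 active = activation above the mean of all tested compounds plus 3 SD, cut at about 49% in these data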;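 also: 0% = DMSO-treated RORA cells and 100% = added signal equal to DMSO minus mock-transfected cells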
MT1-MMP txn act = MT1-MMP promoter reporter activation – cell-based, luciferase luminescence, primary screen | HT1080 MT1-MMP promoter luciferase reporter, overnight; active compounds read high | activation factor at 10 µM | 86,000 tested, 0.16% active;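 active = activation factor of at least 2 for MT1-MMP transcription at 10 µM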
M1 antag = antagonists of rat M1 muscarinic receptor. Muscarinic acetylcholine receptor M1 (Rattus norvegicus), P08482. AID 628, 2007. 64,000 tested, 3.4% active. CHO-M1 cells, Fluo-4 calcium, ACh EC80 antagonist mode; active compounds read low. B-score at 10 µM;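 active = calcium fluorescence response, raw or row-and-column corrected B-score, differing from the plate sample mean either way at a set confidence level, mostly lower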
M1 antag conf = rat M1 muscarinic receptor antagonists, confirmation, CHO cells, Fluo-4 calcium, duplicate | shares compounds with M1 antag | ACh EC80 antagonism; active compounds read low | calcium response (max-min fluorescence) at 10 µM | 1,700 tested, 43% active | AID 677, 2007;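 active = calcium response below the same-plate mean of wells given acetylcholine alone at its 80%-effect dose, minus 3 SD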;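 also: raw fluorescence intensity difference in arbitrary instrument units and not normalized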
mGluR4 antag = human mGluR4 response to M1 antagonist hits, M1 allosteric modulator project, cell-based, antagonist mode, secondary assay 1. 1,700 tested, 0.9% active. shares compounds with M1 antag. CHO-mGluR4 calcium flux, Fluo-4 fluorescence, glutamate EC80; active compounds read low. AID 678, 2007. fluorescence response (max-min) at 10 µM;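 active = fluorescence response below the plate's average for near-maximal glutamate wells, less 3 SD of those wells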;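 also: raw unnormalized fluorescence span taken in the window right after glutamate addition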
* marks the source's active call; other numbers are inactive results; / = no result shown. Most compounds without a hit are left out; they make up all but 6.3% or so of the library.

SMILES | M1 agonist | SF-1 act | RORa activator | MT1-MMP txn act | M1 antag | M1 antag conf | mGluR4 antag
CCOc1cc(N2CCOCC2)c(OCC)cc1NC(=O)CCS(=O)(=O)c1ccc(Cl)cc1 | 0.85 | -6 | 4 | 1 | 0.53 | / | /
CCC1=C2CC[C@H]3C(=O)N(CC(=O)OC)C(=O)[C@H]3[C@H]2[C@@]2(Cc3ccccc3)C(=NCCOC)OC(=O)N2C1=O | / | / | / | 1.1 | / | / | /
O=C(NCc1ccc(F)cc1)c1cc(-c2ccco2)on1 | -0.73 | 5 | -4 | 1.1 | -3.9* | 673 | 177
COC(=O)c1ccccc1NC(=O)COc1ccc(S(=O)(=O)N2CCCC2)cc1C | -0.31 | -8 | -17 | 1.1 | -0.36 | / | /
CCOC(=O)C1CCCN(c2cc(C)nc3cc(-c4ccc(Cl)cc4)nn23)C1 (configuration not stated) | / | / | / | 1.1 | / | / | /
CCc1ccc(CNc2ccc3c(c2)ncn3C)cc1 | -0.29 | 70* | 61* | 1.7 | -2.7* | 627 | 248
CCOC(=O)C1CCN(S(=O)(=O)c2cc(Br)cc3c2N(C(C)=O)C(C)C3)CC1 (configuration not stated) | 0.43 | -1 | -8 | 1 | -2.3* | 519 | 200
COc1cc(C2N3CC4(C)CN2CC(C)(C3)C4)ccc1O (configuration not stated) | -0.39 | 0 | -7 | 1.2 | 0.37 | / | /
COc1ccccc1CN1CCCC(C(=O)N(C)Cc2ccccc2)C1 (configuration not stated) | -0.56 | -2 | 1 | 1.1 | -3.8* | 513* | 227
Cn1ccnc1SCC(=O)c1cc2ccccc2o1 | 0.35 | 40 | 26 | 1.6 | -3.2* | 648 | 250
Cn1c(=O)oc2cc(S(=O)(=O)NCc3ccco3)ccc21 | 0.018 | 2 | -8 | 1 | -3.4* | 690 | 237
CC1CCCCN1CCNC(=O)C1CC(=O)N(c2ccc(F)c(Cl)c2)C1 (configuration not stated) | 0.081 | 19 | 9 | 1 | -1.6* | 440 | 168
O=C(NCc1ccccc1)c1noc2c1CCCC2 | -0.61 | 12 | 37 | 1.1 | -0.076 | / | /
CCCc1cc(=O)n2[nH]c(Cc3ccccc3)nc2n1 | -0.35 | 8 | 0 | 1.1 | 0.099 | / | /
Nc1ccccc1SCc1cn2cccnc2n1 | -0.2 | 10 | 18 | 1.2 | 0.099 | / | /
O=C1CC(c2ccco2)CC(O)=C1C=NCC1CCNCC1 (configuration not stated) | -0.012 | 1 | -32 | 1.1 | -3.8* | 462* | 226
CC(C)Cn1c(N)c(C(=O)COC(=O)c2cc(C(F)(F)F)nc3c(C(F)(F)F)cccc23)c(=O)n(C)c1=O | / | / | / | 1.1 | / | / | /
COc1nc(Nc2ccc(OC)c(Cl)c2)nc(OC)n1 | -0.11 | 6 | -2 | 1.2 | -1.2* | 603 | 255
COC(=O)c1cc2sccc2n1Cc1nc(-c2ccc(OC)cc2)oc1C | 0.23 | -20 | -20 | 1.2 | -2.6* | 508 | 232
CC(C)Nc1nc(-c2ccccc2)nc(-n2ccnc2)n1 | 6.9e-05 | 0 | -9 | 1 | 0.41 | / | /
CC(OCC(O)CN(C)CCOc1ccccc1)c1ccc(Cl)cc1 (configuration not stated) | 0.21 | 5 | -13 | 1.2 | -2* | 511* | 203
COC(=O)c1ccc(COc2cccc(OC)c2)o1 | 0.4 | -7 | 11 | 1.2 | -2.4* | 602 | 264
Cc1ccc(N2C(=O)C(Cl)=C(Nc3c(C)n(C)n(-c4ccccc4)c3=O)C2=O)cc1 | 0.098 | -5 | 6 | 1 | -5.7* | 133* | 265
COc1ccc(N2CCN(C(CNC(=O)C3CCCCC3)c3cccnc3)CC2)cc1 (configuration not stated) | -1.3 | 16 | -9 | 1.1 | -2.9* | 634 | 244
CSCCC(NC(=O)COc1ccccc1)C(=O)N1CCN(c2ccccc2F)CC1 (configuration not stated) | 1 | -3 | 22 | 1.1 | -0.24 | / | /
SMILES | M1 agonist | SF-1 act | RORa activator | MT1-MMP txn act | M1 antag | M1 antag conf | mGluR4 antag
Cc1cccc(Cn2c(N3CCCCC3C)nc3c2c(=O)[nH]c(=O)n3C)c1 (configuration not stated) | 0.38 | -6 | 3 | 1.1 | -4.2* | 90* | 179
CCNC(=O)NC(=O)C(C)Sc1nc2ccccc2n1CC(C)C (configuration not stated) | / | / | / | 1.2 | / | / | /
O=C(CCNS(=O)(=O)c1ccc(Cl)cc1)N1CCC2(O)CCCCC2C1 (configuration not stated) | -0.33 | -14 | -3 | 1.1 | 0.44 | / | /
CCC(C)N1CC(O)=C(c2nc3ccccc3[nH]2)C1=N (configuration not stated) | 0.58 | 43 | 15 | 1.3 | 0.67 | / | /
CC(C)CC(=O)N1CCN(C(=O)c2cccc(F)c2)CC1 | 0.83 | -10 | -21 | 1.1 | -2.2* | 622 | 246
COc1cc(C)c(C(C)C)cc1S(=O)(=O)N1CCN(C)CC1 | -0.57 | -14 | -2 | 1.1 | 0.52 | / | /
Cc1cc(=O)n2nc(N3CCCC(C(=O)N4CCc5ccccc54)C3)sc2n1 (configuration not stated) | 1.2 | 0 | -10 | 0.9 | -12* | 33* | 224
CSc1ccc(-c2nc(CSCC(=O)N3CCOCC3)c(C)o2)cc1 | -2.6 | 8 | -2 | 1.3 | 0.32 | / | /
COc1ccccc1NC(=O)CN(C)S(=O)(=O)c1ccc(F)cc1 | -0.94 | 5 | -10 | 1.2 | 0.46 | / | /
CCCCN1CCCCC1C(=O)Nc1c(C)cc(C)cc1C (configuration not stated) | -0.36 | -10 | -15 | 1.2 | 0.012 | / | /
CC[N+](C)(CC)CCOC(=O)C(O)(c1ccccc1)C1CCCCC1 (configuration not stated) | -0.39 | 4 | -2 | 1 | -16* | 10* | 213
CCOC(=O)CN(C(=O)CSc1nnc(-c2ccncc2)n1CCCN(C)C)c1ccccc1 | 0.28 | 6 | 5 | 1.1 | -1.4* | 611 | 249
CCOC(=O)CCSCC(=O)Nc1nnc(C)s1 | -0.25 | 6 | -3 | 1.1 | -2.4* | 603 | 241
Cc1cc(=O)n2nc(N3CCCC(C(=O)N4CCOCC4)C3)sc2n1 (configuration not stated) | -0.69 | 2 | -14 | 1.3 | 0.1 | / | /
O=C(Nc1cccc(F)c1)N1CC=C(n2c(=O)[nH]c3ccccc32)CC1 | -0.18 | 1 | 1 | 1 | -0.89 | / | /
O=C(NCCCN1CCC(Cc2ccccc2)CC1)C1CC(=O)N(C2CCCC2)C1 (configuration not stated) | -0.011 | 31 | 2 | 1.1 | -3.3* | 508* | 255
